According to ChEMBL document CHEMBL3868590, “Quambalarine B, a Secondary Metabolite from Quambalaria cyanescens with Potential Anticancer Properties” (J Nat Prod, 2016):
Active and inactive are the calls of the source. The rule behind the calls is not given here.

How the values were obtained:
REH [1] = experiment: Decrease in C-MYC mRNA level in human REH cells at EC50 measured after 24 hrs by RT-qPCR analysis; type: functional, cell-based
[2] = biological target: Myc proto-oncogene protein (Homo sapiens) (UniProt P01106); experiment: Inhibition of C-MYC in human REH cells assessed as decrease in PKM2 level at EC50 measured after 24 hrs by RT-qPCR analysis; type: cell-based
Myc proto-oncogene protein (Homo sapiens), sequence (P01106 whole entry): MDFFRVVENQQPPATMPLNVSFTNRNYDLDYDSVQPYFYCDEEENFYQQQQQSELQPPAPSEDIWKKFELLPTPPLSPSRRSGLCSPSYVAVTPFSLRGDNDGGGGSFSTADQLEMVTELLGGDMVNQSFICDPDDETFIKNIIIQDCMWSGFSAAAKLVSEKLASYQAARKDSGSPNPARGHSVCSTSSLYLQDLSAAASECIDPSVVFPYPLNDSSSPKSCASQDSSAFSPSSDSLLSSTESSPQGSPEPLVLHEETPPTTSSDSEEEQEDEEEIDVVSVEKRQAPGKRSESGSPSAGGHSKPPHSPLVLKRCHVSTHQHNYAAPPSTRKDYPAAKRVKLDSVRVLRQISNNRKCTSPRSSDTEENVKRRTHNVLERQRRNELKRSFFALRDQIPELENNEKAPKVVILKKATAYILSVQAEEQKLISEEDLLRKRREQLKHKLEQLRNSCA

NALM-6 [3] = experiment: Cytostatic activity against eFluor670-labelled human NALM6 cells assessed as live cells at 2 umol/L measured immediately after compound addition by Hoechst-33258 staining-based FACS analysis (reference value: 95.8%); type: functional
REH [4] = experiment: Cytostatic activity against eFluor670-labelled human REH cells assessed as live cells at 2 umol/L measured on day 2 by Hoechst-33258 staining-based FACS analysis (reference value: 90.8%); type: functional
NALM-6 [5] = experiment: Inhibition of P70S6K in human NALM6 cells assessed as decrease in C-MYC expression at 2 to 20 umol/L by immunoblot analysis; type: cell-based; settings: TDE = time-dependent effect
Method in brief: (§1)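 Cells prepared as for RT-qPCR (7.5 × 10^5 cells/mL). Treated either with the line-specific EC50 concentration over a time course, or 24 h with graded concentrations up to that EC50. Cells washed with phosphatase inhibitors and lysed in RIPA; 40 μg protein per lane on SDS-PAGE, then nitrocellulose. Immunoblotted for C-MYC, P70S6K, p-P70S6K (Ser424) and actin.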

REH [6] = experiment: Cytostatic activity against human REH cells at 2 umol/L measured after 2 to 3 days using Burker counting chamber; type: functional, cell-based
Method in brief: (§2)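 Cells were seeded at 2.5 × 10^5 cells/mL in DMSO-containing medium, with or without 2 μmol/L compound. Cells were counted daily in a Bürker chamber. PDL was calculated as log(Nf/N0)/log 2 over 6 days. Values are mean ± SD of three experiments, compared with DMSO controls.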

Jurkat [7] = experiment: Cytostatic activity against eFluor670-labelled human Jurkat cells assessed as live cells at 2 umol/L measured on day 1 by Hoechst-33258 staining-based FACS analysis (reference value: 98.2%); type: functional
[8] = biological target: Myc proto-oncogene protein (Homo sapiens) (UniProt P01106); experiment: Inhibition of C-MYC in human NALM6 cells assessed as decrease in LDHA level at EC50 measured after 24 hrs by RT-qPCR analysis; type: cell-based; settings: NALM-6
Jurkat [9] = experiment: Decrease in C-MYC mRNA level in human Jurkat cells at EC50 measured after 24 hrs by RT-qPCR analysis; type: functional, cell-based
[10] = biological target: Myc proto-oncogene protein (Homo sapiens) (UniProt P01106); experiment: Inhibition of C-MYC in human Jurkat cells assessed as decrease in GLS level at EC50 measured after 24 hrs by RT-qPCR analysis; type: cell-based
[11] = Cytotoxicity against human REH cells assessed as reduction in viable cells measured after 24 hrs by Hoechst-33258 staining-based FACS analysis; type: functional, cell-based
Method in brief: (§3)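 Leukemic lines kept in RPMI1640 with 10% FBS, penicillin/streptomycin, 37 °C, 5% CO2. Seeded at 2 × 10^5 cells/mL and exposed 24 h to a range of compound concentrations (DMSO stock); medium and DMSO negative controls. Live fraction taken from Hoechst 33258-negative singlets by flow cytometry. EC50 from five-parameter nonlinear regression.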

Jurkat [12] = experiment: Inhibition of P70S6K in human Jurkat cells assessed as decrease in C-MYC expression measured after 24 hrs by immunoblot analysis; type: cell-based; method in brief: as §1
Jurkat [13] = experiment: Inhibition of P70S6K in human Jurkat cells assessed as decrease in c-MYC expression at EC50 up to 24 hrs by immunoblot analysis; type: cell-based; method in brief: as §1
Jurkat [14] = experiment: Cytostatic activity against eFluor670-labelled human Jurkat cells assessed as live cells at 2 umol/L measured on day 5 by Hoechst-33258 staining-based FACS analysis (reference value: 97%); type: functional
NALM-6 [15] = experiment: Cytostatic activity against human NALM6 cells at 2 umol/L measured after 4 to 5 days using Burker counting chamber; type: functional, cell-based; method in brief: as §2
[16] = biological target: Myc proto-oncogene protein (Homo sapiens) (UniProt P01106); experiment: Inhibition of C-MYC in human REH cells assessed as decrease in LDHA level at EC50 measured after 24 hrs by RT-qPCR analysis; type: cell-based
NALM-6 [17] = experiment: Cytostatic activity against eFluor670-labelled human NALM6 cells assessed as live cells at 2 umol/L measured on day 2 by Hoechst-33258 staining-based FACS analysis (reference value: 97.7%); type: functional
[18] = biological target: Myc proto-oncogene protein (Homo sapiens) (UniProt P01106); experiment: Inhibition of C-MYC in human NALM6 cells assessed as decrease in PKM2 level at EC50 measured after 24 hrs by RT-qPCR analysis; type: cell-based; settings: NALM-6
[19] = Cytotoxicity against B lymphocytes in human PBMC population assessed as reduction in viable cells measured after 24 hrs by Hoechst-33258 staining-based FACS analysis; type: toxicity, cell-based, B-cell
Method in brief: (§4)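 PBMC were isolated from blood on a Ficoll-Paque gradient and seeded at 1 × 10^5 cells/well in 400 μL RPMI1640. Cells were exposed to a range of compound concentrations for 24 h. Viable CD3+, CD14+ and CD20+ populations were measured as Hoechst 33258-negative singlets by flow cytometry. EC50 was obtained by five-parameter nonlinear regression.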

[20] = Cytotoxicity against CD3+ T-lymphocytes in human PBMC population assessed as reduction in viable cells measured after 24 hrs by Hoechst-33258 staining-based FACS analysis; type: toxicity, cell-based, T-cell; method in brief: as §4
[21] = Downregulation of P70S6K protein expression in human NALM6 cells at EC50 measured after 24 hrs by immunoblot analysis; type: functional, cell-based; settings: NALM-6; method in brief: as §1
[22] = Cytotoxicity against human Jurkat cells assessed as reduction in viable cells measured after 24 hrs by Hoechst-33258 staining-based FACS analysis; type: functional, cell-based; method in brief: as §3
Jurkat [23] = experiment: Inhibition of P70S6K in human Jurkat cells assessed as inhibition of phosphorylated P70S6K expression up to 20 umol/L measured after 24 hrs by immunoblot analysis; type: cell-based; method in brief: as §1
Jurkat [24] = experiment: Cytostatic activity against eFluor670-labelled human Jurkat cells assessed as live cells at 2 umol/L measured on day 3 by Hoechst-33258 staining-based FACS analysis (reference value: 98.3%); type: functional
[25] = Cytotoxicity against PHA/LPS-stimulated CD3-positive T-lymphocytes in eFluor-670-labeled human PBMC assessed as divided cells at 2 umol/L administered post 18 hrs of PHA/LPS-stimulation measured after 72 hrs by Hoechst-33258 staining-based FACS analysis (reference value: 24.2%); type: toxicity; settings: t-cell, 2 µM
Method in brief: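 PBMC were labelled with 1 μmol/L CPD, stimulated with PHA (5 μg/mL) plus LPS (1 μg/mL), and seeded at 3 × 10^5 cells/well in 300 μL. Compound was added after 18 h and left for 72 h. Cells were stained with anti-CD3. Unstimulated cells set the CPD+ gate. Proliferation index, division index and % divided were calculated for CPD+CD3+ Hoechst-negative cells.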

[26] = Cytotoxicity against CD14+ monocytes in human PBMC population assessed as viable cells at 15 umol/L measured after 24 hrs by Hoechst-33258 staining-based FACS analysis (reference value: 13.8%); type: toxicity, cell-based, Monocyte; settings: read-out: Activity; method in brief: as §4
Jurkat [27] = experiment: Cytostatic activity against eFluor670-labelled human Jurkat cells assessed as live cells at 2 umol/L measured immediately after compound addition by Hoechst-33258 staining-based FACS analysis (reference value: 98.2%); type: functional
Jurkat [28] = experiment: Cytostatic activity against eFluor670-labelled human Jurkat cells assessed as live cells at 2 umol/L measured on day 4 by Hoechst-33258 staining-based FACS analysis (reference value: 97.3%); type: functional

Q: Which Activity (REH [1]) does the source give for CCCCCC(=O)C1=C(O)C(=O)c2c(O)c(O)cc(O)c2C1=O here?
A: Active

Q: And the inhibition [2]?
A: Active

Q: What about the Activity (NALM-6 [3]) of the same compound?
A: 95.8%

Q: And the Activity (REH [4])?
A: 40.2%

Q: What about the inhibition (NALM-6 [5]) of the same compound?
A: Tde

Q: What about the Activity (REH [6]) of the same compound?
A: Active

Q: What about the Activity (Jurkat [7]) of the same compound?
A: 88.4%

Q: What about the inhibition [8] of the same compound?
A: Active

Q: What about the Activity (Jurkat [9]) of the same compound?
A: Active

Q: And the inhibition [10]?
A: Active

Q: And the EC50 [11]?
A: 22 µM

Q: And the inhibition (Jurkat [12])?
A: Dose-dependent effect

Q: What about the inhibition (Jurkat [13]) of the same compound?
A: Active

Q: What about the Activity (Jurkat [14]) of the same compound?
A: 25.5%

Q: And the Activity (NALM-6 [15])?
A: Active

Q: What about the inhibition [16] of the same compound?
A: Active

Q: And the Activity (NALM-6 [17])?
A: 97.7%

Q: And the inhibition [18]?
A: Active

Q: What about the EC50 at 24 h [19] of the same compound?
A: > 50 µM

Q: And the EC50 at 24 h [20]?
A: 65.7 µM

Q: What about the Activity [21] of the same compound?
A: Active

Q: What about the EC50 [22] of the same compound?
A: 7.41 µM

Q: What about the inhibition (Jurkat [23]) of the same compound?
A: Active

Q: And the Activity (Jurkat [24])?
A: 69.2%

Q: And the Activity [25]?
A: 15.9%

Q: And the viability at 24 h, 15 µM [26]?
A: 8.1%

Q: What about the Activity (Jurkat [27]) of the same compound?
A: 98.2%

Q: And the Activity (Jurkat [28])?
A: 39.5%
